According to paper PMC3163154 (Molecular pharmaceutics, 2011):

Assays:
LNCaP cells [1] = test: Cytotoxicity assay; type: cell-based; conditions: read-out: IC50 in LNCaP cells; LNCaP (PTEN-null), 72 hours, MTT assay
DU145 cells = test: Cytotoxicity assay; type: cell-based; conditions: read-out: IC50 in DU145 cells; DU145 (PTEN-wild), 72 hours, MTT assay
Procedure, shortened: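 DU145 cells were seeded at 3×10³ cells/well, a lower density than LNCaP owing to fast growth. After 24 h, test compound was added and cells were incubated 72 h at 37°C. Relative cell number was measured by MTT. IC50 was obtained by fitting a concentration-response curve.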

PI3Kβ = conditions: selectivity; cited from earlier work
LNCaP cells [2] = test: In vitro competitive receptor binding assay; type: cell-based; conditions: pre-incubation with Ac-KCCYSL 1 hour, then KCC-TGX 30 minutes
Procedure, shortened: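 LNCaP cells were plated at 2×10⁴ cells/well for 12 h and PBS-washed. They were pre-incubated 1 h at 37°C with the HER2-targeting peptide at the indicated concentrations, then exposed to test conjugate for 30 min. Cells were washed, freeze-thaw lysed, NaOH-hydrolysed 1 h to release parent drug, and extracted with ethyl acetate using an internal standard. Drug was quantified by LC-MS/MS and normalised to BCA protein. n=3.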

LNCaP cells [3] = test: Immunostaining of LNCaP cells with biotinylated peptides; type: binding
Procedure, shortened: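 LNCaP cells were fixed in ice-cold acetone/methanol (1/1) for 10 min and blocked with 1% BSA for 1 h. Biotinylated peptide was applied for 1 h in TBST (0.1% Tween-20, 0.1 M Tris-Cl, pH 7.4). After washing, streptavidin-FITC was added for 20 min and nuclei were counterstained. Cells were imaged by fluorescence microscopy at 200x.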

LNCaP cells [4] = test: Androgen induced proliferation assay; type: cell-based; conditions: R1881-containing serum-free medium, 3 days, compared with TGX-221
Procedure, shortened: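 LNCaP cells were seeded 12 h before assay. Medium was switched to serum-free medium containing 1 nM R1881 (synthetic androgen), then test compound was added. After 72 h incubation, proliferation was read by Alamar Blue assay. Mean ± SD, n=3.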

[5] = test system: androgen response element (ARE-LUC) reporter in LNCaP cells; test: Androgen induced gene expression assay; type: cell-based; conditions: R1881 1.0 nM, 24 hours, compared with TGX-221
Procedure, shortened: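 LNCaP cells in 6-well plates were transfected the next day with 1.0 μg ARE-LUC plasmid using Lipofectamine. After 24 h, medium was changed to RPMI-1640 with 2% FBS and 1.0 nM R1881, test compound was added, and cells were incubated 24 h. Cells were PBS-washed and lysed, and luciferase activity was normalised to BCA total protein. Mean ± SD, n=3.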

LNCaP cells [6] = test: Cellular uptake study; type: cell-based; conditions: 0.5 μM, 1 hour incubation

**Q.** With Cc1cc(C(C)Nc2ccccc2)c2nc(N3CCOCC3)cc(=O)n2c1 (stereo not shown) [TGX-221] as the molecule, how does the IC50 (LNCaP cells [1]) read?
**A.** The IC50 was 1070 nM.

**Q.** And the IC50 (DU145 cells)?
**A.** The IC50 was greater than 100 µM.

**Q.** What about the “inhibition effect on PI3Kβ over PI3Kα” value (PI3Kβ) of the same molecule?
**A.** The value was “about 1000 fold”.

**Q.** What about the “inhibition effect on PI3Kβ over PI3Kγ” value (PI3Kβ) of the same molecule?
**A.** The value was “about 1000 fold”.

**Q.** What about the “inhibition effect on PI3Kβ over PI3Kδ” value (PI3Kβ) of the same molecule?
**A.** The value was roughly 20 fold.

**Q.** Which “uptake by LNCaP cells after pre-incubation with the HER2-specific ligand” value (LNCaP cells [2]) does the source give for Ac-KCCYSL here?
**A.** The value was “significantly inhibited”.

**Q.** Which “fluorescence on LNCaP cells (streptavidin-FITC staining)” value (LNCaP cells [3]; control peptide, concentration increased to 100 μM (data not shown)) does the source give for DPRATPGSK here?
**A.** Its value is “No significant fluorescence”.

**Q.** What does the source list for Cc1cc(C(C)N(CCO)c2ccccc2)c2nc(N3CCOCC3)cc(=O)n2c1 (stereo not shown) [TGX-D1]?
**A.** IC50 (LNCaP cells [1]): 2670 nM; IC50 (DU145 cells): > 100 µM; inhibition of androgen-induced cell proliferation (LNCaP cells [4]): comparable effects; inhibition of androgen-induced gene expression [5]: comparable effects; cellular uptake in LNCaP cells (LNCaP cells [6]): low uptake

**Q.** For KCCYSL, which “binding on LNCaP cells (streptavidin-FITC staining)” value (LNCaP cells [3]; C-terminus biotinylated peptide, 10 μM) is on record?
**A.** The value was “high-affinity binding”.
